Activity calls are given as the source filed them. No cut-off for these calls is given here.
How the values were obtained:
[1] = test system: Human immunodeficiency virus 1; assay: Antiviral activity against HIV1 subtype CRF02_AG harboring protease polymorphism at I36 position and I50FILV, A71V mutant gene infected in human cord blood mononuclear cells assessed as inhibition of viral replication […]; assay type: functional, organism-based; details: Human immunodeficiency virus 1, subtype CRF02_AG
Method in brief: (§1)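 Cord blood mononuclear cells were PHA-stimulated for 72 h in RPMI 1640 with 10% FBS and IL-2. Cells were infected for 2 h with week-0 clonal virus or PI-selected virus (weeks 25 and 35 of selection). They were plated at 5 × 10⁵ cells/well with PI at 0.04 nM to 10 μM. Drug-containing medium was replenished on day 3, supernatant RT activity was read on day 7, and EC₅₀ was derived.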

[2] = test system: Human immunodeficiency virus 1; assay: Antiviral activity against HIV1 subtype CRF02_AG harboring protease polymorphism at M36 position and I50FILV, A71V mutant gene infected in human cord blood mononuclear cells assessed as inhibition of viral replication […]; assay type: functional, organism-based; details: Human immunodeficiency virus 1, subtype CRF02_AG; method in brief: as §1
[3] = test system: Human immunodeficiency virus 1; assay: Antiviral activity against HIV1 subtype B harboring protease polymorphism at I36 position and M46I, I50L, N88S mutant gene infected in human cord blood mononuclear cells assessed as inhibition of viral replication […]; assay type: functional, organism-based; details: Human immunodeficiency virus 1, subtype B; method in brief: as §1
[4] = test system: Human immunodeficiency virus 1; assay: Antiviral activity against HIV1 subtype C harboring protease E35G mutant gene and polymorphism at I36 position infected in human cord blood mononuclear cells assessed as inhibition of viral replication […]; assay type: functional, organism-based; details: Human immunodeficiency virus 1, subtype C; method in brief: as §1
[5] = test system: Human immunodeficiency virus 1; assay: Antiviral activity against HIV1 subtype C harboring protease L23I, M46I/M, L89T mutant gene and polymorphism at M36 position infected in human cord blood mononuclear cells assessed as inhibition of viral replication […]; assay type: functional, organism-based; details: Human immunodeficiency virus 1, subtype C; method in brief: as §1
[6] = test system: Human immunodeficiency virus 1; assay: Antiviral activity against HIV1 subtype B harboring protease polymorphism at M36 position M46I, I50L, N88S mutant gene infected in human cord blood mononuclear cells assessed as inhibition of viral replication […]; assay type: functional, organism-based; details: Human immunodeficiency virus 1, subtype B; method in brief: as §1
[7] = test system: Human immunodeficiency virus 1; assay: Antiviral activity against HIV1 subtype C harboring protease L10R, M46I, I54V, V82S mutant gene and polymorphism at M36 position infected in human cord blood mononuclear cells assessed as inhibition of viral replication […]; assay type: functional, organism-based; details: Human immunodeficiency virus 1, subtype C; method in brief: as §1
[8] = test system: Human immunodeficiency virus 1; assay: Selectivity ratio of EC50 for HIV1 subtype C harboring protease L10R, M46I, I54V, V82S mutant gene and polymorphism at M36 position to EC50 for wild type HIV1 subtype C; assay type: functional
[9] = test system: Human immunodeficiency virus 1; assay: Selectivity ratio of EC50 for HIV1 subtype CRF02_AG harboring protease L76V, M46I, I84V mutant gene and polymorphism at M36 position to EC50 for wild type HIV1 subtype CRF02_AG; assay type: functional
[10] = test system: Human immunodeficiency virus 1; assay: Selectivity ratio of EC50 for HIV1 subtype C harboring protease L32I, M46I/M, L76V mutant gene and polymorphism at I36 position to EC50 for wild type HIV1 subtype C; assay type: functional
[11] = test system: Human immunodeficiency virus 1; assay: Antiviral activity against HIV1 subtype C harboring protease L32I, M46I/M, L76V mutant gene and polymorphism at I36 position infected in human cord blood mononuclear cells assessed as inhibition of viral replication after 48 hrs by luciferase reporter gene assay; assay type: functional, organism-based; details: Human immunodeficiency virus 1, subtype C
[12] = test system: Human immunodeficiency virus 1; assay: Antiviral activity against HIV1 subtype CRF02_AG harboring protease L76V, M46I, I84V mutant gene and polymorphism at M36 position infected in human cord blood mononuclear cells assessed as inhibition of viral replication […]; assay type: functional, organism-based; details: Human immunodeficiency virus 1, subtype CRF02_AG; method in brief: as §1
[13] = test system: Human immunodeficiency virus 1; assay: Antiviral activity against HIV1 subtype CRF02_AG harboring protease M46, I47A, I84V mutant gene and polymorphism at I36 position infected in human cord blood mononuclear cells assessed as inhibition of viral replication on day 7 by RT activity assay; details: Human immunodeficiency virus 1, subtype CRF02_AG, 7 days
[14] = test system: Human immunodeficiency virus 1; assay: Antiviral activity against HIV1 subtype B harboring protease polymorphism at M36 position and L10F, V82A mutant gene infected in human cord blood mononuclear cells assessed as inhibition of viral replication after 48 hrs by luciferase reporter gene assay; assay type: functional, organism-based; details: Human immunodeficiency virus 1, subtype B
[15] = test system: Human immunodeficiency virus 1; assay: Selectivity ratio of EC50 for HIV1 subtype CRF02_AG harboring protease M46, I47A, I84V mutant gene and polymorphism at I36 position to EC50 for wild type HIV1 subtype CRF02_AG; assay type: functional
[16] = test system: Human immunodeficiency virus 1; assay: Selectivity ratio of EC50 for HIV1 subtype CRF02_AG harboring protease L33I, M46I, A71T mutant gene and polymorphism at M36 position to EC50 for wild type HIV1 subtype CRF02_AG; assay type: functional
[17] = test system: Human immunodeficiency virus 1; assay: Antiviral activity against wild type HIV1 subtype B infected in human cord blood mononuclear cells assessed as inhibition of viral replication after 48 hrs by luciferase reporter gene assay; assay type: functional, organism-based; details: Human immunodeficiency virus 1, subtype B
[18] = test system: Human immunodeficiency virus 1; assay: Antiviral activity against HIV1 subtype CRF02_AG harboring protease polymorphism at I36 position and M46 mutant gene infected in human cord blood mononuclear cells assessed as inhibition of viral replication on day 7 by RT activity assay; details: Human immunodeficiency virus 1, subtype CRF02_AG, 7 days
[19] = test system: Human immunodeficiency virus 1; assay: Antiviral activity against wild type HIV1 subtype CRF02_AG infected in human cord blood mononuclear cells assessed as inhibition of viral replication after 48 hrs by luciferase reporter gene assay; assay type: functional, organism-based; details: Human immunodeficiency virus 1, subtype CRF02_AG
[20] = test system: Human immunodeficiency virus 1; assay: Selectivity ratio of EC50 for HIV1 subtype B harboring protease D30N, M46I, A71T and V77I mutant gene and polymorphism at M36 position to EC50 for wild type HIV1 subtype B; assay type: functional
[21] = test system: Human immunodeficiency virus 1; assay: Antiviral activity against HIV1 subtype B harboring protease polymorphism at M36 position infected in human TZM-bl cells assessed as inhibition of viral replication after 48 hrs by luciferase reporter gene assay; assay type: functional, organism-based
Method in brief: (§2)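 TZM-bl cells (10⁴/well) in DMEM with 10% FBS were infected with the week-0 or week-35 polymorphic variant. After 48 h, cells were PBS-rinsed and lysed, and luciferase activity was read as relative light units. Results are means of three independent experiments run in duplicate.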

[22] = test system: Human immunodeficiency virus 1; assay: Selectivity ratio of EC50 for HIV1 subtype C harboring protease polymorphism at I36 position to EC50 for wild type HIV1 subtype C; assay type: functional
[23] = test system: Human immunodeficiency virus 1; assay: Selectivity ratio of EC50 for HIV1 subtype C harboring protease L23I, M46I, L89T and polymorphism at M36 position to EC50 for wild type HIV1 subtype C M36
[24] = test system: Human immunodeficiency virus 1; assay: Antiviral activity against HIV1 subtype C harboring protease L23I, M46I, L89T mutant gene and polymorphism at M36 position infected in human cord blood mononuclear cells assessed as inhibition of viral replication […]; assay type: functional, organism-based; details: Human immunodeficiency virus 1, subtype C; method in brief: as §1
[25] = test system: Human immunodeficiency virus 1; assay: Selectivity ratio of EC50 for HIV1 subtype CRF02_AG harboring protease polymorphism at I36 position and M46 mutant gene to EC50 for wild type HIV1 subtype CRF02_AG; assay type: functional
[26] = test system: Human immunodeficiency virus 1; assay: Antiviral activity against HIV1 subtype B harboring protease D30N, M46I, A71T and V77I mutant gene and polymorphism at M36 position of protease infected in human cord blood mononuclear cells assessed as inhibition of viral replication […]; assay type: functional, organism-based; details: Human immunodeficiency virus 1, subtype B; method in brief: as §1
[27] = test system: Human immunodeficiency virus 1; assay: Antiviral activity against HIV1 subtype CRF02_AG harboring protease polymorphism at I36 position infected in human TZM-bl cells assessed as inhibition of viral replication after 48 hrs by luciferase reporter gene assay; assay type: functional, organism-based; method in brief: as §2
[28] = test system: Human immunodeficiency virus 1; assay: Antiviral activity against wild type HIV1 subtype C infected in human cord blood mononuclear cells assessed as inhibition of viral replication after 48 hrs by luciferase reporter gene assay; assay type: functional, organism-based; details: Human immunodeficiency virus 1, subtype C
[29] = test system: Human immunodeficiency virus 1; assay: Antiviral activity against HIV1 subtype B harboring protease D30N, L33I, M46I, N88D mutant gene and polymorphism at I36 position infected in human cord blood mononuclear cells assessed as inhibition of viral replication […] by […]; assay type: functional, organism-based; details: Human immunodeficiency virus 1, subtype B; method in brief: as §1
[30] = test system: Human immunodeficiency virus 1; assay: Antiviral activity against HIV1 subtype C harboring protease D30N, E35G, I85V, L90M mutant gene and polymorphism at I36 position infected in human cord blood mononuclear cells assessed as inhibition of viral replication […]; assay type: functional, organism-based; details: Human immunodeficiency virus 1, subtype C; method in brief: as §1
[31] = test system: Human immunodeficiency virus 1; assay: Antiviral activity against HIV1 subtype CRF02_AG harboring protease L33I, M46I, A71T mutant gene and polymorphism at M36 position infected in human cord blood mononuclear cells assessed as inhibition of viral replication […]; assay type: functional, organism-based; details: Human immunodeficiency virus 1, subtype CRF02_AG; method in brief: as §1
[32] = test system: Human immunodeficiency virus 1; assay: Selectivity ratio of EC50 for HIV1 subtype B harboring protease polymorphism at M36 position infected in human cord blood mononuclear cells to EC50 for HIV1 subtype B harboring protease polymorphism at I36 position infected in human cord blood mononuclear cells; assay type: functional
[33] = test system: Human immunodeficiency virus 1; assay: Antiviral activity against HIV1 subtype B harboring protease polymorphism at I36 position infected in human TZM-bl cells assessed as inhibition of viral replication after 48 hrs by luciferase reporter gene assay; assay type: functional, organism-based; method in brief: as §2

Structure (SMILES): COC(=O)N[C@H](C(=O)N[C@@H](Cc1ccccc1)[C@@H](O)CN(Cc1ccc(-c2ccccn2)cc1)NC(=O)[C@@H](NC(=O)OC)C(C)(C)C)C(C)(C)C [ATAZANAVIR]
- EC50 [1]: 18.6 nM
- EC50 [2]: 9.3 nM
- EC50 [3]: 7.1 nM
- EC50 [4]: 3.7 nM
- EC50 [5]: 88 nM
- EC50 [6]: 183 nM

Structure (SMILES): Cc1cccc(C)c1OCC(=O)N[C@@H](Cc1ccccc1)[C@@H](O)C[C@H](Cc1ccccc1)NC(=O)[C@H](C(C)C)N1CCCNC1=O [LOPINAVIR]
- EC50 [7]: 418 nM
- Ratio EC50 [8]: 190
- Ratio EC50 [9]: 22
- Ratio EC50 [10]: 46
- EC50 [11]: 157 nM
- EC50 [12]: 134 nM
- EC50 [13]: 1470 nM
- EC50 [14]: 196 nM
- Ratio EC50 [15]: 101

Structure (SMILES): Cc1c(O)cccc1C(=O)N[C@@H](CSc1ccccc1)[C@H](O)CN1C[C@H]2CCCC[C@H]2C[C@H]1C(=O)NC(C)(C)C [NELFINAVIR]
- Ratio EC50 [16]: 35
- EC50 [17]: 9.8 nM
- EC50 [18]: 55 nM
- EC50 [19]: 5.7 nM
- Ratio EC50 [20]: 70
- Activity [21]: Active
- Ratio EC50 [22]: 1158
- Ratio EC50 [23]: 163
- EC50 [24]: 272 nM
- Ratio EC50 [25]: 6
- EC50 [26]: 1140 nM
- Activity [27]: Active
- EC50 [28]: 1.67 nM
- EC50 [29]: 1460 nM
- EC50 [30]: 3470 nM
- EC50 [31]: 202 nM
- Ratio EC50 [32]: 2
- Activity [33]: Active
